IMP-1 inh-1: inhibitors of Pseudomonas aeruginosa IMP-1 metallo-beta-lactamase | purified IMP-1, nitrocefin hydrolysis, epi-absorbance fluorescence | inhibition, % at 5.6 µM | 290,000 tested, 0.45% active | AID 1556;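 active means inhibition above the mean plus 3 SD of all compounds in the same screening run, cut at about 4.5% in these data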;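 further: 0% = IMP-1 with DMSO and 100% = DMSO wells lacking enzyme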
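System – purified recombinant IMP-1 beta-lactamase · Input – IMP-1 dispensed at 0.2 nM · Timing – 15 min preincubation plus 25 min reaction at 25 °C · Signal – Epi-absorbance fluorescence, 480 nm excitation, 530 nm emission · Measure – percent IMP-1 inhibition derived from blank-referenced optical density · Controls – Enzyme-plus-DMSO low control, enzyme-free DMSO high control · Replication – singlicate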
CRFBP-R2 agonist: CRF-BP/CRF-R2 complex agonism; HEK293 CRF-R2/CRF-BP, calcium dye fluorescence (FLIPR); percent of saturating CRF peptide response; 350,000 tested, 0.46% active; activation, % at 13.2 µM;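 active means activation of at least 50%, plus an integration ratio under a set limit after plate pattern correction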;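 further: plate controls were neutral control wells without compound for no effect and CRF at EC100 for full effect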
CRFBP-R2 block: CRF-BP/CRF-R2 complex antagonism; 350,000 tested, 0.59% active; inhibition, % at 11.8 µM; HEK293 CRF-R2/CRF-BP, CRF-induced calcium fluorescence; AID 588475;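 active means inhibition of the ligand-induced calcium signal above about 50% at the single tested concentration, limit read from the data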
VIM-2 inh: blocks Pseudomonas aeruginosa VIM-2 metallo-beta-lactamase; inhibition, % at 5.6 µM; purified VIM-2, nitrocefin hydrolysis, epi-absorbance fluorescence; 290,000 tested, 0.89% active;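 active means inhibition above the mean of all tested compounds plus 3 SD, cutoff set per screening run, cut at about 7.5% in these data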;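 further: red hydrolysis product quenches plate fluorescence so inhibitors raise well fluorescence; 0% = enzyme with DMSO and 100% = DMSO without enzyme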
TRPML3 agonist: activates the human TRPML3 channel. HEK293 TRPML3-YFP, Fluo-8 calcium fluorescence; 100% = the carbachol control signal. activation, % at 3 µM. AID 1448. Q8TDD5. 220,000 tested, 0.29% active;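 active means activation above its plate's cutoff, the mean activation of the plate's test wells plus 3 SD, cut at about 12% in these data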;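 further: 0% = DMSO only wells and 100% = carbachol wells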
Target sequence (Q8TDD5 whole entry, looked up): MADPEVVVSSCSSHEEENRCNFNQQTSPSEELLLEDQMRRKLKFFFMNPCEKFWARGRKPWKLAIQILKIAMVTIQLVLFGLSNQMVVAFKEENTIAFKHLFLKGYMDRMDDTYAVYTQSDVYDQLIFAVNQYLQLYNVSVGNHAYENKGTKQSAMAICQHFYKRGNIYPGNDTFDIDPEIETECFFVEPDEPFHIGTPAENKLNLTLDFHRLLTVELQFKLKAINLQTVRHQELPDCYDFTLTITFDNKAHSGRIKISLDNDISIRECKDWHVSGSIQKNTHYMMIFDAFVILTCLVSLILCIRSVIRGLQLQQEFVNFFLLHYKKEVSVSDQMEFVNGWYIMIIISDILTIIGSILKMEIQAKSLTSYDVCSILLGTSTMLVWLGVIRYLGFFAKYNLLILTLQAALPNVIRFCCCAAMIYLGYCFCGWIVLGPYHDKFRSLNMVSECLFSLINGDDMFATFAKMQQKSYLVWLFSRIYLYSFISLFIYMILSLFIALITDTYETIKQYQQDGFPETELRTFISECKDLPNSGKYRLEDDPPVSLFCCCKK
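Test system: HEK293 cells stably carrying human TRPML3-YFP; Doses: single dose, 3 µM final nominal compound, 0.3% DMSO final; Schedule: dye loading 1 h 37 °C then 30 min ambient, 125 s read; Technique: Fluo-8 calcium fluorescence; Benchmarks: high control carbachol 87 µM, low control DMSO.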
zfTRPN1 agonist: activates the zebrafish TRPN1 channel; HEK293 zebrafish TRPN1-YFP, Fluo-8 calcium fluorescence; 100% = response to 87 µM carbachol; activation, % at 3 µM; 220,000 tested, 0.18% active;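 active means activation above its plate's cutoff, the mean activation of test wells on that plate plus 3 SD, cut at about 19% in these data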;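 further: 0% = DMSO alone and 100% = 87 µM carbachol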
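Material – zebrafish TRPN1-YFP in HEK293 cells · Doses – 3 µM single point · Schedule – dye 1 h 37 °C plus 30 min RT · Signal – Fluo-8 calcium fluorescence, excitation 470-495 nm, emission 515-575 nm · Read-out – % activation versus carbachol response · Control set – carbachol high, DMSO low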
IMP-1 inh-2: blocks IMP-1 metallo-beta-lactamase in VIM-2 selectivity screen; shares compounds with VIM-2 inh; purified IMP-1, nitrocefin hydrolysis, epi-absorbance fluorescence; inhibition, % at 5.6 µM; 1,300 tested, under 10 active; AID 1856; call rule not given here;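 further: 0% = enzyme with vehicle and 100% = vehicle without enzyme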
VIM-2 FRET ctr: VIM-2 FRET inhibition, artifact counter-screen; shares compounds with VIM-2 inh; purified VIM-2, CCF2 FRET substrate hydrolysis; inhibition, % at 5.6 µM; 1,300 tested, 23% active; AID 1857;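 active means inhibition above the mean of all tested compounds plus 3 SD, cut at about 19% in these data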;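 further: 0% = VIM-2 plus DMSO and 100% = no enzyme wells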
TEM-1 counter-1: TEM-1 inhibition, counter-screen for VIM-2 inhibitors | 1,300 tested, 3% active | AID 1866 | inhibition, % at 5.6 µM | Purified TEM-1, nitrocefin hydrolysis, epi-absorbance fluorescence | shares compounds with VIM-2 inh;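 active means inhibition above that campaign's mean inhibition plus 3 SD, cut at about 0.46% in these data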;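 further: 0% = TEM-1 with DMSO and 100% = TEM-1 with 100 µM potassium clavulanate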
VIM-2 inh conf: confirmation of P. aeruginosa VIM-2 metallo-beta-lactamase inhibitors | purified VIM-2, nitrocefin hydrolysis, epi-absorbance | 1,300 tested, 96% active | shares compounds with VIM-2 inh | inhibition, % at 5.6 µM | AID 2187;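 active means inhibition of the VIM-2 beta-lactamase enzyme above about 11% from the earlier first-round screen, limit read from the data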;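 further: 0% = VIM-2 with DMSO and 100% = buffer wells without enzyme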
VIM-2 confirm: VIM-2 inhibition, confirmation assay | AID 1860 | inhibition, % at 5.6 µM | shares compounds with IMP-1 inh-1 | purified VIM-2 enzyme, nitrocefin absorbance | 200 tested, 73% active; in the data active means inhibition above about 8%;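 further: 0% = enzyme with vehicle and 100% = no enzyme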
TEM-1 counter-2: blocks E. coli TEM-1 beta-lactamase, VIM-2 IMP-1 counter-screen; shares compounds with IMP-1 inh-1; nitrocefin absorbance inhibition; inhibition, % at 5.6 µM; 200 tested, 50% active; AID 2184; in the data active means inhibition above about 0.66%
IMP-1 inh conf: confirmation of P. aeruginosa IMP-1 metallo-beta-lactamase inhibitors. purified IMP-1 enzyme, absorbance substrate hydrolysis. inhibition, % at 5.6 µM. 200 tested, 60% active. AID 2189. shares compounds with IMP-1 inh-1; in the data active means inhibition above about 4.9%;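 further: 0% = enzyme with vehicle and 100% = vehicle without enzyme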
Active calls of the source: *; . = no result given. Hits are enriched below; roughly 2.1% of the tested compounds scored in any of these assays.

SMILES	IMP-1 inh-1	CRFBP-R2 agonist	CRFBP-R2 block	VIM-2 inh	TRPML3 agonist	zfTRPN1 agonist	IMP-1 inh-2	VIM-2 FRET ctr	TEM-1 counter-1	VIM-2 inh conf	VIM-2 confirm	TEM-1 counter-2	IMP-1 inh conf
O=[N+]([O-])c1ccc(N2CCCCCC2)c2nonc12	15*	191*	-136	13*	.	.	.	.	.	.	19*	22*	16*
Cc1cc(OCc2ccc([N+](=O)[O-])cc2)c2c3c(c(=O)oc2c1)CCCC3	-1	-1	1	0	-1	-1	.	.	.	.	.	.	.
O=[N+]([O-])c1oc2ccc3ccccc3c2c1CCO	.	-2	28	.	.	.	.	.	.	.	.	.	.
O=C1CC23c4ccccc4N4C(=O)CC5OCC=C6CN1C2CC6C5C43 (configuration not stated)	.	1	1	.	.	.	.	.	.	.	.	.	.
CNS(=O)(=O)c1ccc(N=Cc2c(O)n(-c3cccc(C)c3)c(=O)[nH]c2=O)cc1	-2	5	-23	1	0	1	.	.	.	.	.	.	.
Nc1ccc2ccc3cccc[n+]3c2c1	26*	163*	-92	25*	.	.	.	.	.	.	35*	40*	24*
Nc1c(C(=O)NCCN2CCOCC2)c2nc3ccccc3nc2n1Cc1ccco1	-2	4	-4	15*	1	1	-3	-19	-5	29*	.	.	.
CC1(C)CC(=O)CC(C)(C)N1O	.	-1	15	.	.	.	.	.	.	.	.	.	.
C=CCn1c(O)c(C=NCCCn2ccnc2)c(=O)[nH]c1=O	0	-1	5	23*	1	1	-4	0	-5	37*	.	.	.
O=[N+]([O-])c1ccc(N2CCCC2)cc1N/N=C1\CN2CCC1CC2	-4	-1	32	13*	0	-2	-3	32*	-9	25*	.	.	.
O=c1cc(C(F)(F)F)c2cc3c4c(c2o1)CCCN4CCC3	7.8*	173*	-134	8.5*	8	11	.	.	.	.	35*	52*	26*

Source: PubChem BioAssay
